Test results: paper PMC3003407 (The Journal of Biological Chemistry, 2010)
Each block holds one substance with its values, some of them ahead of it.

Columns and labels:
[1] = target: human plasma fibronectin (human); test: ELISA
[2] = target: FN (Homo sapiens, UniProt P02751); test: Competition of 0.3 nM b-FUD binding to adsorbed FN; conditions: 1000 nM competitor
Procedure, shortened: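 Wells coated overnight at 4 °C with 10 μg/ml (40 nM) FN, then blocked with 5% BSA in TBST. 0.3 nM biotinylated FUD was added together with competitor in TBST plus 0.1% BSA for 2 h. Detection used alkaline phosphatase–streptavidin (1:20,000, 1 h), 4-nitrophenyl phosphate (1 mg/ml, TBS pH 9.0) and A405. Triplicates, background-subtracted, expressed relative to b-FUD alone.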

[3] = target: recombinant human N-terminal 70-kDa fibrin- and gelatin-binding fragment of fibronectin (N-9FNI, residues 32-608) (human) (UniProt P02751); test: ITC

Substance: FUD i29/30 (single alanine inserted between Ile-29 and Asp-30) (domain or fragment)
percent competition at 10 μM [1]: 20%

competition with b-FUD for binding to FN [2]: minor degree
Substance: N-^5FNI: Recombinant FN fibrin-binding fragment, residues 32–290

Substance: functional upstream domain (FUD) of Streptococcus pyogenes F1 adhesin, recombinant, 56 residues with tails (domain or fragment)
Kd [3]: 5.2 nM
